# Test results reported in ChEMBL document CHEMBL4145534, “Computer-aided insights into receptor-ligand interaction for novel 5-arylhydantoin derivatives as serotonin 5-HT7 receptor agents with antidepressant activity” (Eur J Med Chem, 2018).
# Tests used:
# [1] = target: D(2) dopamine receptor (Homo sapiens, UniProt P14416); assay: Displacement of [3H]-raclopride from human D2L receptor expressed in HEK293 cell membranes after 1 hr by Microbeta scintillation counting method
# [2] = target: T1, 5-hydroxytryptamine receptor 1A (Homo sapiens, UniProt P08908); assay: Displacement of [3H]-8-OH-DPAT from human 5HT1AR expressed in HEK293 cell membranes after 1 hr by Microbeta scintillation counting method
# T1 sequence (P08908 whole entry): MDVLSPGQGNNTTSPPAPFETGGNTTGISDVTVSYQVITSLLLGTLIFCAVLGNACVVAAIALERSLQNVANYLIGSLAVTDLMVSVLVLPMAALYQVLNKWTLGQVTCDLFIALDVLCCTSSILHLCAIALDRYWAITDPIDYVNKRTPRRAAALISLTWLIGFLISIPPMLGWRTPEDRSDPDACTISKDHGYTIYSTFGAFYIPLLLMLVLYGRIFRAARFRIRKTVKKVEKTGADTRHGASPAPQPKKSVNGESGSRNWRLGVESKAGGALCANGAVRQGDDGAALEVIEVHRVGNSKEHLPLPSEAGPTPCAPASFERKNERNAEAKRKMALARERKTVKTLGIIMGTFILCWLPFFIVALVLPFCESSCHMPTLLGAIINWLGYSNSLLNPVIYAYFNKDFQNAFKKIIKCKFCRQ
# [3] = target: 5-hydroxytryptamine receptor 7 (Homo sapiens, UniProt P34969); assay: Displacement of [3H]-5-CT from human 5HT7BR expressed in HEK293 cell membranes after 1 hr by Microbeta scintillation counting method
# [4] = target: T2, Adrenergic receptor alpha-1 (Rattus norvegicus, UniProt P15823+P23944+P43140); assay: Displacement of [3H]-prazosin from alpha1-adrenergic receptor in rat brain cortex after 30 mins by Microbeta scintillation counting method
# T2 sequence (P15823 whole entry): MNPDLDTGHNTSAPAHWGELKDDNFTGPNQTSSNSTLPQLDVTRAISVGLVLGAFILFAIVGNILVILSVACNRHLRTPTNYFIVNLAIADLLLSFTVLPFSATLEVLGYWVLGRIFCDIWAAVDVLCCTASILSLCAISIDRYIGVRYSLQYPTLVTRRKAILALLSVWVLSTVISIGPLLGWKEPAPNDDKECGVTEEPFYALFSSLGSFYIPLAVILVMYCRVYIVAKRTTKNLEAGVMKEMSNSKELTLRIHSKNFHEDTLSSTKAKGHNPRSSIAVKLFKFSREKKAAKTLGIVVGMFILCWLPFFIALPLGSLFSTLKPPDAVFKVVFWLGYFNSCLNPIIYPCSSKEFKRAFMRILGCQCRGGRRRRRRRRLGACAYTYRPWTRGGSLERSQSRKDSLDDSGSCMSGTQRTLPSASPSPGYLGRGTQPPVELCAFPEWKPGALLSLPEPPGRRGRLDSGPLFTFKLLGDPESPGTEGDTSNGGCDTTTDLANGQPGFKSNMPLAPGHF
# T2 sequence (P23944 whole entry): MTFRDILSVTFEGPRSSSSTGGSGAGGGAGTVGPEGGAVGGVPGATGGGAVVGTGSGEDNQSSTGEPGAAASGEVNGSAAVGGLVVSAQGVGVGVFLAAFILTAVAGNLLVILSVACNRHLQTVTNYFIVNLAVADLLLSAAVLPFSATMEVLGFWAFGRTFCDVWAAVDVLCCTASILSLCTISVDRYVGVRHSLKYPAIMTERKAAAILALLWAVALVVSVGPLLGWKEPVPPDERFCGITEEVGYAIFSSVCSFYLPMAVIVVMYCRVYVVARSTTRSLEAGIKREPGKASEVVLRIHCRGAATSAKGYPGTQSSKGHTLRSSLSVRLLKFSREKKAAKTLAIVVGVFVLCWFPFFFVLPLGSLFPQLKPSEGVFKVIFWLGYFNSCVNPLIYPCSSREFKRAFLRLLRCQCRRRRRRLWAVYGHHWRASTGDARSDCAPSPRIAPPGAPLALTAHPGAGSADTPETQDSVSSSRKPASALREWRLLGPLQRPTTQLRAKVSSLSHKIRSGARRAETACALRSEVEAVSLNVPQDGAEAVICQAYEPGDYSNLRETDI
# T2 sequence (P43140 whole entry): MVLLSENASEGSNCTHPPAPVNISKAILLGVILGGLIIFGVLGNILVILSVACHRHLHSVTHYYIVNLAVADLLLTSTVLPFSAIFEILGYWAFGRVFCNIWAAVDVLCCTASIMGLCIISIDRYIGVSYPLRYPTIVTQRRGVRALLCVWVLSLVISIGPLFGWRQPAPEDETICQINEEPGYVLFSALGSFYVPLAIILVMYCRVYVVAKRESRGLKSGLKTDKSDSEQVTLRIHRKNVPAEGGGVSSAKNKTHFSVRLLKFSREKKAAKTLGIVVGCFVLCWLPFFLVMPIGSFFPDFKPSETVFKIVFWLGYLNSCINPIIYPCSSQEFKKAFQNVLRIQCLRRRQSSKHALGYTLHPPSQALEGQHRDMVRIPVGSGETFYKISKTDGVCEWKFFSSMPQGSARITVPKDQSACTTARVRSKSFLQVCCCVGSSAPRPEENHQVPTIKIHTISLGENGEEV
# [5] = target: T3, Adrenergic receptor alpha-2 (Rattus norvegicus, UniProt P22086+P19328+P22909); assay: Displacement of [3H]-clonidine from alpha2-adrenergic receptor in rat brain cortex after 30 mins by Microbeta scintillation counting method
# T3 sequence (P22086 whole entry): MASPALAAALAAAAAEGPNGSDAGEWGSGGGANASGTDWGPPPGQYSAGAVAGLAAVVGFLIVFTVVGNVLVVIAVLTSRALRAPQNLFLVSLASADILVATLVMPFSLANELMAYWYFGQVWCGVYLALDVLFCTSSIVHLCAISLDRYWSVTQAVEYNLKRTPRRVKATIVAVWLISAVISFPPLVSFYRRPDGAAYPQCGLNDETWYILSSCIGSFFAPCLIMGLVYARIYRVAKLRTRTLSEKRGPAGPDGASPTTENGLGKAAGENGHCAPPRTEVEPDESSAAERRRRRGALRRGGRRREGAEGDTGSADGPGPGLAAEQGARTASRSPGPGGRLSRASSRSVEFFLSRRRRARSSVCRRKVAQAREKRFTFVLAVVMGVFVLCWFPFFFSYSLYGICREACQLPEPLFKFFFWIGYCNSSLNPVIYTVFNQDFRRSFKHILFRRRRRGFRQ
# T3 sequence (P19328 whole entry): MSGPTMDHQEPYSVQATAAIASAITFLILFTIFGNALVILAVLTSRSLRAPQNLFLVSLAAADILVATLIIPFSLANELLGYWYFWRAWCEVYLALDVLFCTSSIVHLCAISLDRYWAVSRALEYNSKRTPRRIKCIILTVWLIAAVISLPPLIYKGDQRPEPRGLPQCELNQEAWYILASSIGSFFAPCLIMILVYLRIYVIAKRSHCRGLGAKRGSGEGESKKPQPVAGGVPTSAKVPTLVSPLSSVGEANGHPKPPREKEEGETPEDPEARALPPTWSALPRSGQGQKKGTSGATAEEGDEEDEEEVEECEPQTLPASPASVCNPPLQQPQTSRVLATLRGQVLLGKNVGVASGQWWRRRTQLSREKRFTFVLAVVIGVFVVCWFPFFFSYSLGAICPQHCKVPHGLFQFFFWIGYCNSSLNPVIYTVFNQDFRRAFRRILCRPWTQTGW
# T3 sequence (P22909 whole entry): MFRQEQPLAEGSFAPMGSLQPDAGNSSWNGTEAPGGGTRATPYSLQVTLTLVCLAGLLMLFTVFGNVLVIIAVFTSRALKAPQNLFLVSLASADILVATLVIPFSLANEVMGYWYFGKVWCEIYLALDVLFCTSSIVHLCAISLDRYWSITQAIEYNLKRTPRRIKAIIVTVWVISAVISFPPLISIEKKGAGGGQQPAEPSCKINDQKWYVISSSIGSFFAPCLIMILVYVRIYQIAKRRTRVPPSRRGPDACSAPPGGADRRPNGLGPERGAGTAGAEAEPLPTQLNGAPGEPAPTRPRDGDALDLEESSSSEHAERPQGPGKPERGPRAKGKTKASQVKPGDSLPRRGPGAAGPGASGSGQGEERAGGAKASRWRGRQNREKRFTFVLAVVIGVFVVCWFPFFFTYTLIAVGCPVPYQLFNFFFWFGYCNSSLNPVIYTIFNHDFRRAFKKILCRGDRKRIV
# [6] = target: Beta-1 adrenergic receptor (Rattus norvegicus, UniProt P18090); assay: Displacement of [3H]-CGP-12177 from beta1-adrenergic receptor in rat brain cortex after 1 hr by Microbeta scintillation counting method
# [7] = system: Mus musculus; assay: Antidepressant like activity in Swiss albino mouse assessed as immobility time at 5 mg/kg, ip administered 60 mins prior to test and measured last 4 mins of 6 mins test by forced swimming test (reference value: 159.78 to 183.56 secs); format: functional
# [8] = system: Mus musculus; assay: Antidepressant like activity in Swiss albino mouse assessed as immobility time at 10 mg/kg, ip administered 60 mins prior to test and measured last 4 mins of 6 mins test by forced swimming test (reference value: 159.78 to 183.56 secs); format: functional
# [9] = system: Mus musculus; assay: Antidepressant like activity in Swiss albino mouse assessed as immobility time at 20 mg/kg, ip administered 60 mins prior to test and measured last 4 mins of 6 mins test by forced swimming test (reference value: 159.78 to 183.56 secs); format: functional
# [10] = system: Mus musculus; assay: Anxiolytic-like activity in Swiss albino mouse assessed as number of punished crossings at 10 mg/kg, ip administered 60 mins prior to test and measured post 3 secs of electric shock by four-plate test (reference value: 3.8 to 4 /min); format: functional
# [11] = system: Mus musculus; assay: Anxiolytic-like activity in Swiss albino mouse assessed as number of punished crossings at 20 mg/kg, ip administered 60 mins prior to test and measured post 3 secs of electric shock by four-plate test (reference value: 3.8 to 4 /min); format: functional
# [12] = system: Mus musculus; assay: Anxiolytic-like activity in Swiss albino mouse assessed as number of punished crossings at 40 mg/kg, ip administered 60 mins prior to test and measured post 3 secs of electric shock by four-plate test (reference value: 3.8 to 4 /min); format: functional
# [13] = system: Mus musculus; assay: Antidepressant like activity in Swiss albino mouse assessed as decrease in immobility time at 20 mg/kg, ip administered 60 mins prior to test and measured last 4 mins of 6 mins test by forced swimming test relative to control; format: functional; set-up: scale not given: the % may be the effect or the level left
# [14] = system: Mus musculus; assay: Effect on spontaneous locomotor activity in Swiss albino mouse at 20 mg/kg, ip administered 60 mins prior to test and measured for 3 to 6 mins; format: ADME, organism-based; conditions: in vivo
# In short: (§1)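 Male Swiss Albino mice given compound or vehicle (1% Tween 80, 10 ml/kg) i.p. 60 min before test. Each mouse placed alone in a cage for 30 min habituation. Ambulation (photobeam channel crossings) then recorded over a 3–6 min session. Means ± SEM.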
# [15] = species on record: Homo sapiens; assay: Selectivity ratio of Ki for human D2L receptor expressed in HEK293 cell membranes to Ki for human 5HT7BR expressed in HEK293 cell membranes; format: cell-based
# In short: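 Membranes from HEK293 cells stably expressing human 5-HT1A, 5-HT7b or D2L receptors. Buffers all 50 mM Tris HCl with 4 mM MgCl2 and 0.1% ascorbate. 5-HT1A: 0.1 mM EDTA, 10 µM pargyline, 2.5 nM [3H]-8-OH-DPAT, room temperature. 5-HT7b: 10 µM pargyline, 0.8 nM [3H]-5-CT, 37°C. D2L: EDTA, NaCl, KCl, CaCl2, 2.5 nM [3H]-raclopride, 37°C. Incubation 1 h; nonspecific binding 10 µM 5-HT (haloperidol for D2L). Seven concentrations (10^-10–10^-4 M) in triplicate; filtration; Ki by Cheng-Prusoff; at least two experiments.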
# [16] = system: Mus musculus; assay: Anxiolytic-like activity in Swiss albino mouse assessed as number of punished crossings at 5 mg/kg, ip administered 60 mins prior to test and measured post 3 secs of electric shock by four-plate test (reference value: 3.8 to 4 /min); format: functional
# [17] = system: Mus musculus; assay: Effect on spontaneous locomotor activity in Swiss albino mouse at 10 mg/kg, ip administered 60 mins prior to test and measured for 3 to 6 mins; format: ADME, organism-based; conditions: in vivo; in short: as §1
# Sequence of 5-hydroxytryptamine receptor 7 (P34969 whole entry): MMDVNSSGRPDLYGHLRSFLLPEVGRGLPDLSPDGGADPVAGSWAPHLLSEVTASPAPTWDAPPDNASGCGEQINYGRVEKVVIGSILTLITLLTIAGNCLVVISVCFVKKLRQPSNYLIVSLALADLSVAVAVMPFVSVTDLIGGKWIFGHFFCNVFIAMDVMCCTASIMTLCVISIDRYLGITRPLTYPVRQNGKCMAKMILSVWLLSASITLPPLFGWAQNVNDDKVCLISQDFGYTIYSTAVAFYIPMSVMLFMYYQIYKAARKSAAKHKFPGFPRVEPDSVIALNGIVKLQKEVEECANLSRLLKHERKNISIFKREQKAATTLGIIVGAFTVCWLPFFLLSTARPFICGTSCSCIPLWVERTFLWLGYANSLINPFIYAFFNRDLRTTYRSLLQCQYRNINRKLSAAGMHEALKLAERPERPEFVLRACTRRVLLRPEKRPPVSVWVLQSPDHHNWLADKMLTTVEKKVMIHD
# Sequence of Beta-1 adrenergic receptor (P18090 whole entry): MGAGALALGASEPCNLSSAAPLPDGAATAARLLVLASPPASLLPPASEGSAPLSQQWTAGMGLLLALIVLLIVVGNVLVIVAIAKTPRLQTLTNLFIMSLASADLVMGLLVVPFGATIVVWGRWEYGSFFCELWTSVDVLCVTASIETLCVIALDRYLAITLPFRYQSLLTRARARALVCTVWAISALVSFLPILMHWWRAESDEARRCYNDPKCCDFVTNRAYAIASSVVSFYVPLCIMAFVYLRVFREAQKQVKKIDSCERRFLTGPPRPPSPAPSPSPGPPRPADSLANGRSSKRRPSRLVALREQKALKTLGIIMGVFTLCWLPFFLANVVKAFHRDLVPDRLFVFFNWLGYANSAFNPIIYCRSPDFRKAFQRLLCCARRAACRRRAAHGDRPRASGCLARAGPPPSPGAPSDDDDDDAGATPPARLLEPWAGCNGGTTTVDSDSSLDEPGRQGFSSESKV
# Sequence of D(2) dopamine receptor (P14416 whole entry): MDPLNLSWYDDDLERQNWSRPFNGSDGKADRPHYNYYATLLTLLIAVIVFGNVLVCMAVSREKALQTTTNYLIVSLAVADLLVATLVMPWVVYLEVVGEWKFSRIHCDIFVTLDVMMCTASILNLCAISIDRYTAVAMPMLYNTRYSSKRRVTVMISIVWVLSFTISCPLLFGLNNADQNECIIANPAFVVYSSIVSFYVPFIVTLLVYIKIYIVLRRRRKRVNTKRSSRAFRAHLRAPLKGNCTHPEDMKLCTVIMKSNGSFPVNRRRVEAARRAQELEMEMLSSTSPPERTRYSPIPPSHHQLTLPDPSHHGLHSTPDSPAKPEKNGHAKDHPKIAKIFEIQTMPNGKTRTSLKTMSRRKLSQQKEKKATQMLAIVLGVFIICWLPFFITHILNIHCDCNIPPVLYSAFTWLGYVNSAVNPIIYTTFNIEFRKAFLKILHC
Structure (SMILES),Ki [1] [nM],Ki [2] [nM],Ki [3] [nM],Ki [4] [nM],Ki [5] [nM],Ki [6] [nM],Time [7] [s],Time [8] [s],Time [9] [s],Activity [10] [min⁻¹],Activity [11] [min⁻¹],Activity [12] [min⁻¹],Activity [13] [%],Activity [14],Ratio Ki [15],Activity [16] [min⁻¹],Activity [17]
COc1ccccc1N1CCN(CC(O)CN2C(=O)NC(C)(c3ccc(Cl)cc3)C2=O)CC1.Cl (racemic),366,109,20,268,> 10000,–,–,–,–,–,–,–,–,–,–,–,–
CC1(c2ccccc2)NC(=O)N(CC(O)CN2CCN(c3ccccc3C#N)CC2)C1=O.Cl (racemic),1690,585,12,278,–,> 10000,141.22,134.57,34.44,3.3,4.9,5.2,80,Non-Toxic,140 to 190,–,–
CC1(c2ccc(Cl)cc2)NC(=O)N(CC(O)CN2CCN(C(c3ccccc3)c3ccccc3)CC2)C1=O.Cl (racemic),601,99,8,530,> 10000,–,–,–,–,–,–,–,–,–,–,–,–
COc1ccccc1N1CCN(CC(O)CN2C(=O)NC(C)(c3ccccc3)C2=O)CC1.Cl (racemic),1030,421,10,308,–,> 10000,182.89,121.38,66.11,4.7,4.3,–,–,Non-Toxic,–,3,Non-Toxic
CCOc1ccccc1N1CCN(CC(O)CN2C(=O)NC(C)(c3ccccc3)C2=O)CC1.Cl (racemic),303,190,6,500,> 5000,> 10000,–,–,–,–,–,–,–,–,–,–,–
